The results in this text go back to ChEMBL document CHEMBL1140243, “Synthesis and SAR of 2,3-diarylpyrrole inhibitors of parasite cGMP-dependent protein kinase as novel anticoccidial agents” (Bioorg Med Chem Lett, 2005).

The structures appear in SMILES notation. Bounds are passed on as bounds.

For one experiment, the system named is Eimeria acervulina. Briefly: Anticoccidial activity (percent reduction in oocyst production) against Eimeria acervulina in white leghorn chickens at 100 ppm. On the set-up: scale not given: the % may be the effect or the level left. The class given is functional. In outline: (§1)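 White Leghorn chicks were acclimated, then at 3 days old sorted by weight and randomized to medicated or control diets. There were one or two replicates of two birds per treatment. After 24 h of premedication, one bird per replicate got E. acervulina and the other E. tenella, both drug-sensitive laboratory strains. Inocula were sporulated oocysts in tap water, 0.25 mL per bird, giving low-to-moderate infection.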

The subject of the next experiment is Eimeria tenella. In words: Anticoccidial activity (percent reduction in oocyst production) against Eimeria tenella in white leghorn chickens at 100 ppm. The class given is functional. On the set-up: scale not given: the % may be the effect or the level left. In outline:
as §1

Experiment [1] has as its target cGMP-dependent protein kinase (Eimeria tenella, UniProt Q8MMZ8). In words: In vitro inhibition of Eimeria tenella cGMP-dependent protein kinase.
The next experiment is filed under the species Gallus gallus. Briefly: Anticoccidial activity (percent reduction in oocyst production) against Eimeria acervulina in white leghorn chickens at 25 ppm. On the set-up: scale not given: the % may be the effect or the level left. The class given is functional. Summed up: as §1

For orientation: IC50 means the concentration that inhibits the measured activity by half.

cGMP-dependent protein kinase, sequence (Q8MMZ8 whole entry): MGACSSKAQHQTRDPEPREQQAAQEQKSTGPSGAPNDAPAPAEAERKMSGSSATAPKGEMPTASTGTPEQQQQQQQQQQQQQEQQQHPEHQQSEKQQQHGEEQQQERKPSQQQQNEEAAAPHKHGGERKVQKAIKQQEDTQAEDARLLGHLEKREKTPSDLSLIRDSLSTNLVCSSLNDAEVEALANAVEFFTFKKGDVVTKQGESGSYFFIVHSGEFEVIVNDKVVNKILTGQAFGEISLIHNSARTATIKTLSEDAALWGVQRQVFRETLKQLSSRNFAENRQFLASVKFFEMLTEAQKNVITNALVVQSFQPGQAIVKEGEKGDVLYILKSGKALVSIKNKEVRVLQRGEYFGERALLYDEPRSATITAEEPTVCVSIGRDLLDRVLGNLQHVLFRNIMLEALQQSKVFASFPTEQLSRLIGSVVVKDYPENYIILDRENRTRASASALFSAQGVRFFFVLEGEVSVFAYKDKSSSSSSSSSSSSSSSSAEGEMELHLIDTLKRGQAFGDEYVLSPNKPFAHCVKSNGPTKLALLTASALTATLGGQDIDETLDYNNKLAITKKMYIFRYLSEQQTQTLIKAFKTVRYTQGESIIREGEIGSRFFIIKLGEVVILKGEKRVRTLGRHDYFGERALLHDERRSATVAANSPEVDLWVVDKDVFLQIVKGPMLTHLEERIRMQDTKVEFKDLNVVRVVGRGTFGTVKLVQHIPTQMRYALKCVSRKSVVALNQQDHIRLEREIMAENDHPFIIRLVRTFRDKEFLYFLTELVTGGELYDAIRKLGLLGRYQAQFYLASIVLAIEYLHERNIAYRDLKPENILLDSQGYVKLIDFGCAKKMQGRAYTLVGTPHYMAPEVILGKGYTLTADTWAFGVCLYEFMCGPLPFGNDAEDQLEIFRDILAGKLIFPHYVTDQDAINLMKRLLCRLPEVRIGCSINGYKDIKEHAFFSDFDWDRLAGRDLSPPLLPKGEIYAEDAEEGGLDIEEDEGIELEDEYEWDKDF

Take `CCCN1CCC(c2cc(-c3ccncc3)c(-c3ccc(F)cc3)[nH]2)CC1`: the Activity in the experiment with Eimeria acervulina and in the experiment with Eimeria tenella was under 50% throughout. The same compound displayed an IC50 in experiment [1] of 4.2 nM.
As to `CN1CCC1CN1CCC(c2cc(-c3ccncc3)c(-c3ccc(F)cc3)[nH]2)CC1` (stereo not drawn), the Activity entry in the experiment on Eimeria acervulina and with Eimeria tenella was “>=80%” in each case. In addition, in experiment [1], the IC50 worked out at 0.28 nM.
As to `CN1CCC(c2cc(-c3ccncc3)c(-c3ccc(F)cc3)s2)CC1`, the Activity result in the experiment with Eimeria acervulina and in the experiment on Eimeria tenella was “>=80%” throughout. Further, the IC50 in experiment [1] was 4.2 nM.
In the case of `CN1CCC(c2nc(-c3ccc(F)cc3)c(-c3ccncc3)s2)CC1`, the Activity in the experiment on Eimeria tenella is listed as under 50%; in the experiment filed under Gallus gallus, 0%. The IC50 in experiment [1] is 1.5 nM.
In the experiment on Eimeria tenella, `CN1CCC(c2cc(-c3cccnc3)c(-c3ccc(F)cc3)[nH]2)CC1` returned an Activity of under 50%. The compound also showed an IC50 in experiment [1] of 11.7 nM.
For `CN1CCC(c2[nH]c(-c3ccc(F)cc3)c(-c3ccncc3)c2Br)CC1`, the Activity in the experiment with Eimeria acervulina and in the experiment with Eimeria tenella was under 50% each time. Further, the IC50 in experiment [1] amounted to 1.2 nM.
As to `Cc1cc(-c2cc(C3CCN(C)CC3)[nH]c2-c2ccc(F)cc2)on1`, the Activity with Eimeria acervulina and in the experiment on Eimeria tenella was under 50% each time. The compound further had an IC50 in experiment [1] of over 1000 nM.
Consider `Cc1cnccc1-c1cc(C2CCN(C)CC2)[nH]c1-c1ccc(F)cc1`, for which the Activity in the experiment with Eimeria acervulina and in the experiment with Eimeria tenella was under 50% in each case. In experiment [1], the IC50 came to 1.7 nM.
Regarding `CN1CCC(c2nc(-c3ccc(F)cc3)c(-c3ccncc3)o2)CC1`, the Activity entry with Eimeria acervulina and in the experiment with Eimeria tenella was “>=80%” throughout. In experiment [1], this compound registered an IC50 of 0.97 nM.
Regarding `CN1CCC(c2cc(-c3ccncc3)c(-c3ccc(S(C)(=O)=O)cc3)[nH]2)CC1`, the Activity was under 50% in the experiment on Eimeria acervulina and “>=80%” in the experiment with Eimeria tenella. Moreover, in experiment [1], the IC50 came to 42 nM.
For `CN1CCC(c2cc(-c3ccncc3)c(-c3ccc(Cl)cc3)[nH]2)CC1` the same measures were “>=80%”, under 50% and 1 nM.
The like results for `CN1CCC(c2cc(-c3ccncc3)c(-c3ccc(OC(F)(F)F)cc3)[nH]2)CC1` were, in that order, under 50%, “>=80%” and 46 nM.
Consider `Cc1cc(-c2cc(C3CCN(C)CC3)[nH]c2-c2ccc(F)cc2)ccn1`, for which the Activity in the experiment with Eimeria acervulina and in the experiment on Eimeria tenella was under 50% each time. Besides, the IC50 in experiment [1] amounted to 2.8 nM.
On to `OCCCN1CCC(c2cc(-c3ccncc3)c(-c3ccc(F)cc3)[nH]2)CC1`, for which the Activity entry with Eimeria acervulina is given as “>=80%”. Besides, the IC50 in experiment [1] worked out at 0.53 nM.
Consider `Cc1c(C2CCN(C)CC2)[nH]c(-c2ccc(F)cc2)c1-c1ccncc1`, for which the Activity with Eimeria acervulina and in the experiment with Eimeria tenella was under 50% throughout. Moreover, in experiment [1], half-maximal inhibition (IC50) was put at 1 nM.
Take `CN1CCC(c2cc(-c3ccncc3)c(-c3ccc(F)c(Cl)c3)[nH]2)CC1`: the Activity entry in the experiment with Eimeria tenella is “>=80%”. The compound also came in with an IC50 in experiment [1] of 0.44 nM.
With `CN1CCC(c2cc(-c3ccncc3)c(-c3ccc(F)cc3)nn2)CC1`, the Activity in the experiment with Eimeria acervulina and in the experiment with Eimeria tenella was under 50% in each case. The IC50 in experiment [1] was determined as 1000 nM.
On to `CN1CCC(c2cc(-c3ccc(F)cc3)c(-c3ccc(F)cc3)[nH]2)CC1`, for which the Activity in the experiment on Eimeria acervulina and with Eimeria tenella was under 50% in each case. For the same compound, the IC50 in experiment [1] was found to be 15.6 nM.
Consider `CN1CCC(c2cc(-c3ccncc3)c(-c3ccc(F)cc3)o2)CC1`, for which the Activity with Eimeria tenella was under 50%. Further, 2.1 nM corresponded to half-maximal inhibition in experiment [1] (IC50).
On to `CN1CCC(c2cc(-c3ccccn3)c(-c3ccc(F)cc3)[nH]2)CC1`, for which the Activity in the experiment with Eimeria acervulina and with Eimeria tenella was under 50% throughout. For the same compound, inhibition in experiment [1] was half-maximal at 23.6 nM (IC50).
In the case of `CN1CCC(c2cc(-c3ccncc3)c(-c3ccc(O)cc3)[nH]2)CC1`, the Activity in the experiment on Eimeria acervulina and with Eimeria tenella was under 50% throughout. For the same compound, the IC50 in experiment [1] was 50 nM.
Take `CN1CCC(c2cc(-c3ccncc3)c(-c3ccc(F)c(Br)c3)[nH]2)CC1`: the Activity in the experiment on Eimeria acervulina and in the experiment with Eimeria tenella was under 50% each time. In addition, the IC50 in experiment [1] was determined as 0.15 nM.
Take `CN1CCC(c2cc(-c3ccncc3)c(-c3ccco3)[nH]2)CC1`: the Activity in the experiment on Eimeria acervulina and in the experiment with Eimeria tenella was under 50% each time. In addition, the IC50 in experiment [1] was found to be 11.1 nM.
For the compound `CN1CCC(c2cc(-c3ccncc3)c(-c3ccc(C(F)(F)F)cc3)[nH]2)CC1`, the Activity in the experiment on Eimeria acervulina and in the experiment with Eimeria tenella was under 50% in each case. This compound also registered an IC50 in experiment [1] of 55 nM.
With `CN1CCC(c2cc(-c3ccncc3)c(-c3ccoc3)[nH]2)CC1`, the Activity in the experiment with Eimeria acervulina and with Eimeria tenella was under 50% each time. Further, 26.3 nM corresponded to half-maximal inhibition in experiment [1] (IC50).
In turn, `CN1CCC(c2[nH]c(-c3ccc(F)cc3)c(-c3ccncc3)c2Cl)CC1` displayed an Activity in the experiment on Eimeria acervulina of under 50%. For the same compound, in experiment [1], the IC50 is 1.02 nM.
Turning to `OC1(CN2CCC(c3cc(-c4ccncc4)c(-c4ccc(F)cc4)[nH]3)CC2)CC1`, the Activity result in the experiment with Eimeria acervulina and with Eimeria tenella was “>=80%” each time. This compound also registered an IC50 in experiment [1] of 1.1 nM.
Turning to `OCCN1CCC(c2cc(-c3ccncc3)c(-c3ccc(F)cc3)[nH]2)CC1`, the Activity entry with Eimeria acervulina and in the experiment with Eimeria tenella was “>=80%” each time. This compound gave an IC50 in experiment [1] of 0.71 nM.
Regarding `CN1CCC(c2cc(-c3ccncc3)c(-c3nccs3)[nH]2)CC1`, the Activity in the experiment with Eimeria acervulina and in the experiment on Eimeria tenella was under 50% in each case. Further, in experiment [1], the IC50 is 39.7 nM.
Consider `NCCN1CCC(c2cc(-c3ccncc3)c(-c3ccc(F)cc3)[nH]2)CC1`, for which the Activity in the experiment on Eimeria acervulina and in the experiment on Eimeria tenella was under 50% each time. The IC50 in experiment [1] was 0.28 nM.
For the compound `CN1CCC(c2nc(-c3ccc(F)cc3)c(-c3ccncc3)[nH]2)CC1`, the Activity in the experiment on Eimeria acervulina is under 50%; in the experiment on Eimeria tenella, “>=80%”. In addition, the IC50 in experiment [1] amounted to 1.1 nM.
For `NC1(CN2CCC(c3cc(-c4ccncc4)c(-c4ccc(F)cc4)[nH]3)CC2)CC1`, the Activity in the experiment with Eimeria acervulina and in the experiment on Eimeria tenella was under 50% in each case. In experiment [1], this compound yielded an IC50 of 0.24 nM.
In experiment [1], `CN1CCC(c2cc(-c3ccncc3)c(-c3ccccc3)[nH]2)CC1` yielded an IC50 of 3.1 nM.
Regarding `CN1CCC(c2cc(-c3ccncc3)c(-c3ccsc3)[nH]2)CC1`, the Activity with Eimeria acervulina and with Eimeria tenella was under 50% in each case. Also, the IC50 in experiment [1] was 11.9 nM.
For the compound `CN1CCC(c2cc(-c3ccncc3)c(-c3ccc(F)cc3)[nH]2)CC1`, the Activity entry with Eimeria acervulina and with Eimeria tenella was “>=80%” throughout. In experiment [1], this compound came in with an IC50 of 0.7 nM.
Turning to `CN1CCC(c2cc(-c3ccncc3)c(-c3cccc(F)c3)[nH]2)CC1`, the Activity in the experiment with Eimeria acervulina and in the experiment with Eimeria tenella was under 50% each time. Moreover, in experiment [1], the IC50 is 7.4 nM.
Turning to `CC(N)CN1CCC(c2cc(-c3ccncc3)c(-c3ccc(F)cc3)[nH]2)CC1` (stereo not drawn), the Activity entry in the experiment on Eimeria acervulina and with Eimeria tenella was “>=80%” each time. This compound also registered an IC50 in experiment [1] of 2 nM.
On to `CC(=O)CN1CCC(c2cc(-c3ccncc3)c(-c3ccc(F)cc3)[nH]2)CC1`, for which the Activity in the experiment on Eimeria acervulina and in the experiment on Eimeria tenella was under 50% each time. In addition, the midpoint of inhibition in experiment [1], the IC50, lay at 0.32 nM.
As for `CN1CCC(c2cc(-c3ccncc3)c(-c3ccc(F)c(F)c3)[nH]2)CC1`, the Activity in the experiment with Eimeria acervulina was under 50%; in the experiment on Eimeria tenella, “>=80%”. Also, the IC50 in experiment [1] amounted to 2 nM.
For `NCCCN1CCC(c2cc(-c3ccncc3)c(-c3ccc(F)cc3)[nH]2)CC1` the same measures were under 50%, under 50% and 0.046 nM.
